Data set [1] deals with Canis familiaris. The experiment in a line: % ectopic beats was measured in anesthetized dog at 0.21+/-0.19 dose; 4+/-3. The data set is classed as functional, Canis lupus familiaris, Heart.
The species named for data set [2] is Mus musculus. The experiment in a line: Percentage toxicity measured as ataxia. The settings on record: in vivo. The data set is classed as organism-based. The procedure, abridged:
(§1)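 Mice (groups of 10) were dosed sc with drug in 0.9% saline and watched for 20 min for overt toxicity (ataxia, convulsions, loss of righting reflex, death) before chloroform exposure.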

For data set [3], the species on record is Mus musculus. The data set is described as follows: Percentage toxicity measured as loss of righting reflex. The settings on record: in vivo. The data set is classed as organism-based. The procedure, abridged:
as §1

Data set [4] concerns Mus musculus. The data set is described as follows: Ataxia was measured in mice after sc administration at given dose. The class given is functional. The procedure, abridged:
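Mice in groups of 10 received drug sc in 0.9% saline and were watched 20 min for overt toxicity before chloroform exposure. At least three doses were given.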

Data set [5] is filed under the species Canis familiaris. The experiment in a line: The dose at which toxicity was measured. The data set is classed as organism-based, Canis lupus familiaris. The settings on record: dog, in vivo. Put shortly: (§2)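 Adult female dogs (6.7–14.5 kg) had two-stage ligation of the left anterior descending coronary artery the day before testing. After control ventricular rate, % ectopic beats and mean arterial pressure were recorded, the drug (HCl salt, isotonic solution) was infused iv without anesthesia at 0.1, 0.5 or 1.0 (mg/kg)/min, mostly 0.5. Infusion continued until the arrhythmia was abolished or cardiovascular/CNS toxicity appeared. Cumulative dose is given in mmol/kg; toxicity included convulsion and P-R prolongation ≥25%.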

Data set [6] concerns Canis familiaris. The experiment in a line: Ventricular rate was measured in anesthetized dog at 0.21+/-0.19 dose. The data set is classed as functional, Canis lupus familiaris, Heart. The settings on record: in the assay text read “unanesthetized” for “anesthetized”. Put shortly: (§3)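 Adult female dogs (6.7–14.5 kg) had ventricular arrhythmias from two-stage ligation of the left anterior descending coronary artery the day before. Ventricular rate (bpm) was read at maximal antiarrhythmic effect against cumulative dose.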

In data set [7] the test system is Mus musculus. The experiment in a line: Protection against chloroform induced arrhythmias was measured in mice after sc administration at given dose. The data set is classed as functional. The settings on record: Mus musculus, sc; read-out: ED50. Put shortly:
(§4)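 Groups of 10 unanesthetized mice got sc injection of drug in 0.9% saline. After 20 min observation they were placed one by one in chloroform-vapor-saturated air. When breathing stopped, the thorax was opened and the heart inspected by eye; coordinated ventricular contractions counted as protected.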

The subject of data set [8] is Mus musculus. The data set is described as follows: Protection against chloroform induced arrhythmias in mice after subcutaneous administration at 100 mg/kg dose. The class given is functional. The procedure, abridged: as §4
Data set [9] is filed under the species Mus musculus. The data set is described as follows: Percentage toxicity measured as convulsions. The class given is organism-based. The settings on record: in vivo. Put shortly: as §1
Data set [10] relates to Canis familiaris. The data set is described as follows: MABP value was measured in anesthetized dog at 0.21+/-0.19 dose. The data set is classed as functional, Canis lupus familiaris.
Data set [11] is described as follows: Percentage toxicity measured as death of mice. More on the design: concentration or dose not given beside the values. The settings on record: mouse, in vivo; read-out: Death. The class given is organism-based.
The test system of data set [12] is Canis familiaris. The experiment in a line: % ectopic beats was measured in unanesthetized dog at 0.084 dose.
The subject of data set [13] is Canis familiaris. The data set is described as follows: Ventricular rate was measured in anesthetized dog at 0.042 dose. The class given is functional, Canis lupus familiaris, Heart. The settings on record: in the assay text read “unanesthetized dog” for “anesthetized dog”. The procedure, abridged: as §2
The test system of data set [14] is Canis familiaris. The data set is described as follows: Ventricular rate was measured in anesthetized dog at 0.042d dose. The class given is functional, Canis lupus familiaris, Heart. The settings on record: in the assay text read “unanesthetized dog” for “anesthetized dog”. Put shortly:
as §2

For data set [15], the system named is Canis familiaris. The experiment in a line: Blood level was measured in anesthetized dog at 0.042 dose. The data set is classed as functional, Canis lupus familiaris.
The species entered for data set [16] is Canis familiaris. The data set is described as follows: Nature of toxicity was expressed; convulsion. The data set is classed as organism-based, Canis lupus familiaris. The settings on record: dog, in vivo. Put shortly: as §2
The subject of data set [17] is Canis familiaris. The experiment in a line: Ventricular rate was measured in anesthetized dog at 0.038 dose. The settings on record: in the assay text read “unanesthetized dog” for “anesthetized dog”. The class given is functional, Canis lupus familiaris, Heart. The procedure, abridged: as §2
For data set [18], the system named is Canis familiaris. The experiment in a line: Blood level was measured in anesthetized dog at 0.084 dose. The class given is functional, Canis lupus familiaris.
For data set [19], the species on record is Canis familiaris. The data set is described as follows: (§5) The dose at which toxicity was measured. The class given is organism-based, Canis lupus familiaris. More on the design: unit: mmol/kg. The settings on record: dog, in vivo. The procedure, abridged: as §2
In data set [20] the test system is Canis familiaris. The data set is described as follows: % ectopic beats was measured in unanesthetized dog at 0.056 dose.
Data set [21] deals with Canis familiaris. The experiment in a line: MABP value was measured in anesthetized dog at 0.038 dose. The class given is functional, Canis lupus familiaris. The settings on record: in the assay text read “unanesthetized dog” for “anesthetized dog”. The procedure, abridged: (§6)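 Adult female dogs (6.7–14.5 kg) had the left anterior descending coronary artery ligated in two stages the day before testing. Dogs were unanesthetized. Ectopic beats (% of ventricular rate) and mean arterial pressure were read at maximal antiarrhythmic effect against the cumulative dose.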

Data set [22] concerns Canis familiaris. The experiment in a line: % ectopic beats was measured in anesthetized dog at 0.038 dose. The data set is classed as functional, Canis lupus familiaris, Heart. The settings on record: in the assay text read “unanesthetized” for “anesthetized”. Put shortly: as §6
The species named for data set [23] is Canis familiaris. The description is as §5. The settings on record: dog, in vivo. The class given is organism-based, Canis lupus familiaris. Put shortly: as §2
In data set [24] the test system is Canis familiaris. The data set is described as follows: MABP value was measured in anesthetized dog at 0.056 dose. The data set is classed as functional, Canis lupus familiaris. The settings on record: in the assay text read “unanesthetized dog” for “anesthetized dog”. The procedure, abridged:
as §2

The species entered for data set [25] is Canis familiaris. The experiment in a line: MABP value was measured in […] at 0.084 dose. The class given is functional, Canis lupus familiaris. The procedure, abridged: as §2
Data set [26] has as its system Canis familiaris. The data set is described as follows: Ventricular rate was measured in anesthetized dog at 0.084 dose. The data set is classed as functional, Canis lupus familiaris, Heart. The settings on record: in the assay text read “unanesthetized” for “anesthetized”. The procedure, abridged:
as §3

For data set [27], the system named is Canis familiaris. The experiment in a line: Ventricular rate was measured in anesthetized dog at 0.056 dose. The settings on record: in the assay text read “unanesthetized dog” for “anesthetized dog”. The data set is classed as functional, Canis lupus familiaris, Heart. Put shortly: as §2
For data set [28], the system named is Canis familiaris. The data set is described as follows: MABP value was measured in anesthetized dog at 0.042 dose. The data set is classed as functional, Canis lupus familiaris.

The structures appear in SMILES notation. “And” between values parts separate entries of the source, which are not always exact repeats. Equal entries are not always repeated.

With `CCN(CC)CC(=O)Nc1c(C)cccc1C` [LIDOCAINE], in data set [1], the Etopic beats is reported as 4%. Besides, in data set [2], the Ataxia worked out at 100%. For the same compound, in data set [3], the “Loss of righting reflex” value amounted to 100%. In addition, the ED50 (in general, the midpoint of the dose-response relation) stood at 180 µmol/kg in data set [4] and 260 µmol/kg in data set [7]. Moreover, the Cumulative dose in data set [5] is 0.27. For the same compound, the Ventricular rate in data set [6] was found to be 133 beats min-1. In data set [8], this compound had a Protection of 100%. In data set [9], this compound had a Convulsion of 100%. This compound came in with an MABP in [10] of 101 mmHg. Also, the mortality in data set [11] worked out at 0%.
Turning to `CC(C)Oc1ccc2c(c1)C1(CCC2)CC(=O)N(CCCN(C)C)C1=O` (stereo not drawn), the Ectopic beats is 15% in [12] and 5% in [20]. Further, the Ventricular rate in data set [13] worked out at 165 beats min-1; in [14], 150 beats min-1; in data set [17], 120 beats min-1; in [26], 138 beats min-1; in data set [27], 171 beats min-1. The compound also had an Ataxia in [2] of 100%. Besides, in [3], the “Loss of righting reflex” value came to 10%. Besides, the Blood level in [15] came out at 0.013 uM ml-1; in [18], 0.021 uM ml-1. For the same compound, the Nature result in [16] is “convulsion”. In addition, the Protection in data set [8] is 50%. In addition, the Cumulative dose in data set [19] was 0.077 and 0.133; in [23], 0.066. In addition, the MABP in data set [21] was 75 mmHg; in data set [24] it was 110 mmHg; in data set [25], 125 mmHg; in data set [28], 90 mmHg and 100 mmHg. The compound also yielded a Convulsion in [9] of 0%. In addition, the Etopic beats in [22] is given as 2%. For the same compound, in data set [11], the mortality amounted to 0%.

The values are drawn from ChEMBL document CHEMBL1121715, “New antiarrhythmic agents. 4. 1'-(Aminoalkyl)-1,2,3,4-tetrahydronaphthalene-1-spiro-3'-pyrrolidine-2',5'-dione derivatives” (J Med Chem, 1981).
